Assay results from ChEMBL document CHEMBL1130185, “Search for DNA repair inhibitors: selective binding of nucleic bases-acridine conjugates to a DNA duplex containing an abasic site” (J Med Chem, 1997).

Experiments:
[1] = Deprotonation equilibrium constant for compound was determined; assay type: ADME
How it was run: (§1)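 pKa values were determined by potentiometric titration of the acridine ligand at 5 × 10^-4 M across pH 2-12. The distribution of nonprotonated, mono-, bi- and higher protonated species was estimated graphically from the titration curves.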

[2] = Deprotonation equilibrium constant for compound was determined at pH<4; assay type: ADME; how it was run: as §1

Structure (SMILES): COc1ccc2nc3cc(Cl)ccc3c(NCCCNCCCN)c2c1
- pKa [1]: 10

Structure (SMILES): COc1ccc2nc3cc(Cl)ccc3c(NCCCNCCCNCCn3cnc4c(N)nc(N)nc43)c2c1
- pKa [2]: 4
- pKa [1]: 9.8
